Laboratory results reported in ChEMBL document CHEMBL1268908, “Design, synthesis, radiolabeling, and in vivo evaluation of carbon-11 labeled N-[2-[4-(3-cyanopyridin-2-yl)piperazin-1-yl]ethyl]-3-methoxybenzamide, a potential positron emission tomography tracer for the dopamine D(4) receptors” (J Med Chem, 2010).

Columns and labels:
[1] = tested on: Hippocampus; assay: Biodistribution in rhesus monkey hippocampus at 150.3 MBq, iv after 0.25 mins; assay type: ADME, organism-based, Macaca mulatta; details: in vivo, 15 s
In short: (§1)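 Single male rhesus monkey anesthetized with ketamine 10 mg/kg im, head fixed. Attenuation correction by 20 min 68Ge-68Ga transmission scan. [11C]-tracer in saline (pH 7.4) given iv, specific radioactivity 2.9 TBq/μmol at injection. Dynamic 3D PET emission scan over 90 min in frames of 0.5 to 5 min. MRI T1 images used to define VOIs. Uptake expressed as […].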

[2] = tested on: Hippocampus; assay: Biodistribution in rhesus monkey hippocampus at 150.3 MBq, iv after 0.75 mins; assay type: ADME, organism-based, Macaca mulatta; details: in vivo, 45 s; in short: as §1
[3] = tested on: Hippocampus; assay: Biodistribution in rhesus monkey hippocampus at 150.3 MBq, iv after 1.25 mins; assay type: ADME, organism-based, Macaca mulatta; details: in vivo, 75 s; in short: as §1
[4] = Biodistribution in rhesus monkey cingulate cortex at 150.3 MBq, iv after 2.25 mins; assay type: ADME, organism-based, Macaca mulatta; details: in vivo, 135 s
In short: (§2)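 Male rhesus monkey under ketamine (10 mg/kg im) with head fixation. After a 20 min 68Ge-68Ga transmission scan, the [11C]-labelled tracer in saline (pH 7.4) was injected iv, at 2.9 TBq/μmol specific radioactivity at injection. A dynamic 3D PET scan followed over 90 min (6×0.5, 7×1, 20×2, 8×5 min frames). Regions were defined on T1-weighted 1.5 T MRI, and uptake is given as %ID/mL.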

[5] = Biodistribution in rhesus monkey cingulate cortex at 150.3 MBq, iv after 4.5 mins; assay type: ADME, organism-based, Macaca mulatta; details: in vivo, 0.075 h; in short: as §2
[6] = Biodistribution in rhesus monkey occipital lobe at 150.3 MBq, iv after 4.5 mins; assay type: ADME, organism-based, Macaca mulatta; details: in vivo, 0.075 h
In short: (§3)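 Male rhesus monkey under ketamine 10 mg/kg im, head fixed; 20 min 68Ge-68Ga transmission scan, then 90 min dynamic 3D PET (6×0.5, 7×1, 20×2, 8×5 min frames) after iv [11C]-labelled tracer in saline, specific radioactivity about 2.9 TBq/μmol at injection. Regions defined on T1-weighted MRI; uptake expressed as % injected dose per mL.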

[7] = Biodistribution in rhesus monkey cingulate cortex at 150.3 MBq, iv after 5.5 mins; assay type: ADME, organism-based, Macaca mulatta; details: in vivo; in short: as §1
[8] = tested on: Striatum; assay: Biodistribution in rhesus monkey striatum at 150.3 MBq, iv after 5.5 mins; assay type: ADME, organism-based, Macaca mulatta; details: in vivo
[9] = Biodistribution in rhesus monkey cingulate cortex at 150.3 MBq, iv after 6.5 mins; assay type: ADME, organism-based, Macaca mulatta; details: in vivo; in short: as §1
[10] = Biodistribution in rhesus monkey cerebellum at 150.3 MBq, iv after 6.5 mins; assay type: ADME, organism-based, Macaca mulatta; details: in vivo; in short: as §2
[11] = Biodistribution in rhesus monkey retina at 150.3 MBq, iv after 7.5 mins; assay type: ADME, organism-based, Macaca mulatta; details: in vivo, 0.125 h
[12] = tested on: Striatum; assay: Biodistribution in rhesus monkey striatum at 150.3 MBq, iv after 11 mins; assay type: ADME, organism-based, Macaca mulatta; details: in vivo
[13] = Biodistribution in rhesus monkey retina at 150.3 MBq, iv after 11 mins; assay type: ADME, organism-based, Macaca mulatta; details: in vivo
[14] = tested on: Hippocampus; assay: Biodistribution in rhesus monkey hippocampus at 150.3 MBq, iv after 13 mins; assay type: ADME, organism-based, Macaca mulatta; details: in vivo; in short: as §1
[15] = Biodistribution in rhesus monkey retina at 150.3 MBq, iv after 13 mins; assay type: ADME, organism-based, Macaca mulatta; details: in vivo
[16] = Biodistribution in rhesus monkey cingulate cortex at 170.3 MBq, iv after 17 mins; assay type: ADME, organism-based, Macaca mulatta; details: in vivo, in the assay text read “150.3 MBq” for “170.3 MBq”; in short: as §1
[17] = tested on: Striatum; assay: Biodistribution in rhesus monkey striatum at 150.3 MBq, iv after 19 mins; assay type: ADME, organism-based, Macaca mulatta; details: in vivo
[18] = Biodistribution in rhesus monkey cingulate cortex at 150.3 MBq, iv after 23 mins; assay type: ADME, organism-based, Macaca mulatta; details: in vivo; in short: as §2
[19] = Biodistribution in rhesus monkey retina at 150.3 MBq, iv after 23 mins; assay type: ADME, organism-based, Macaca mulatta; details: in vivo
[20] = tested on: Hippocampus; assay: Biodistribution in rhesus monkey hippocampus at 150.3 MBq, iv after 25 mins; assay type: ADME, organism-based, Macaca mulatta; details: in vivo; in short: as §1
[21] = tested on: Striatum; assay: Biodistribution in rhesus monkey striatum at 150.3 MBq, iv after 25 mins; assay type: ADME, organism-based, Macaca mulatta; details: in vivo
[22] = Biodistribution in rhesus monkey cerebellum at 150.3 MBq, iv after 27 mins; assay type: ADME, organism-based, Macaca mulatta; details: in vivo, 0.45 h; in short: as §2
[23] = tested on: Hippocampus; assay: Biodistribution in rhesus monkey hippocampus at 150.3 MBq, iv after 29 mins; assay type: ADME, organism-based, Macaca mulatta; details: in vivo; in short: as §3
[24] = tested on: Striatum; assay: Biodistribution in rhesus monkey striatum at 150.3 MBq, iv after 29 mins; assay type: ADME, organism-based, Macaca mulatta; details: in vivo
[25] = Biodistribution in rhesus monkey cingulate cortex at 150.3 MBq, iv after 31 mins; assay type: ADME, organism-based, Macaca mulatta; details: in vivo; in short: as §2
[26] = tested on: Striatum; assay: Biodistribution in rhesus monkey striatum at 150.3 MBq, iv after 33 mins; assay type: ADME, organism-based, Macaca mulatta; details: in vivo, 0.55 h
[27] = Biodistribution in rhesus monkey cingulate cortex at 150.3 MBq, iv after 37 mins; assay type: ADME, organism-based, Macaca mulatta; details: in vivo; in short: as §2
[28] = tested on: Striatum; assay: Biodistribution in rhesus monkey striatum at 150.3 MBq, iv after 41 mins; assay type: ADME, organism-based, Macaca mulatta; details: in vivo
[29] = Biodistribution in rhesus monkey occipital lobe at 150.3 MBq, iv after 41 mins; assay type: ADME, organism-based, Macaca mulatta; details: in vivo
In short: (§4)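 A male rhesus monkey was anaesthetised with ketamine 10 mg/kg im and placed in a head fixation device. A 20 min 68Ge-68Ga transmission scan was run for attenuation correction. Radiotracer in saline (pH 7.4) was given iv, about 52 pmol (18 ng), at 2.9 TBq/μmol at injection. A dynamic 3D PET scan followed for 90 min. Regional VOIs were defined on a T1-weighted MRI, with uptake expressed as %ID/mL.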

[30] = tested on: Striatum; assay: Biodistribution in rhesus monkey striatum at 150.3 MBq, iv after 43 mins; assay type: ADME, organism-based, Macaca mulatta; details: in vivo
[31] = Biodistribution in rhesus monkey cingulate cortex at 150.3 MBq, iv after 49 mins; assay type: ADME, organism-based, Macaca mulatta; details: in vivo; in short: as §1
[32] = Biodistribution in rhesus monkey entorhinal cortex at 150.3 MBq, iv after 49 mins; assay type: ADME, organism-based, Macaca mulatta; details: in vivo; in short: as §1
[33] = tested on: Striatum; assay: Biodistribution in rhesus monkey striatum at 150.3 MBq, iv after 49 mins; assay type: ADME, organism-based, Macaca mulatta; details: in vivo
[34] = Biodistribution in rhesus monkey occipital lobe at 150.3 MBq, iv after 49 mins; assay type: ADME, organism-based, Macaca mulatta; details: in vivo; in short: as §4
[35] = Biodistribution in rhesus monkey cingulate cortex at 150.3 MBq, iv after 57.5 mins; assay type: ADME, organism-based, Macaca mulatta; details: in vivo; in short: as §1
[36] = Biodistribution in rhesus monkey retina at 150.3 MBq, iv after 62.5 mins; assay type: ADME, organism-based, Macaca mulatta; details: in vivo
[37] = Biodistribution in rhesus monkey cingulate cortex at 150.3 MBq, iv after 67.5 mins; assay type: ADME, organism-based, Macaca mulatta; details: in vivo, 1.125 h; in short: as §1
[38] = tested on: Hippocampus; assay: Biodistribution in rhesus monkey hippocampus at 150.3 MBq, iv after 82.5 mins; assay type: ADME, organism-based, Macaca mulatta; details: in vivo, 1.375 h; in short: as §3
[39] = Biodistribution in rhesus monkey retina at 150.3 MBq, iv after 82.5 mins; assay type: ADME, organism-based, Macaca mulatta; details: in vivo, 1.375 h
[40] = tested on: Hippocampus; assay: Biodistribution in rhesus monkey hippocampus at 150.3 MBq, iv after 2.75 mins; assay type: ADME, organism-based, Macaca mulatta; details: in vivo, 165 s; in short: as §1
[41] = Biodistribution in rhesus monkey cerebellum at 150.3 MBq, iv after 8.5 mins; assay type: ADME, organism-based, Macaca mulatta; details: in vivo; in short: as §2
[42] = tested on: Hippocampus; assay: Biodistribution in rhesus monkey hippocampus at 150.3 MBq, iv after 52.5 mins; assay type: ADME, organism-based, Macaca mulatta; details: in vivo, 0.875 h; in short: as §3
[43] = Biodistribution in rhesus monkey entorhinal cortex at 150.3 MBq, iv after 52.5 mins; assay type: ADME, organism-based, Macaca mulatta; details: in vivo, 0.875 h; in short: as §1
[44] = tested on: Striatum; assay: Biodistribution in rhesus monkey striatum at 150.3 MBq, iv after 17 mins; details: in vivo

**Q.** With `[11CH3]Oc1cccc(C(=O)NCCN2CCN(c3ncccc3C#N)CC2)c1` as the compound, how does the Drug uptake [1] read?
**A.** 39.52 kBq/ml

**Q.** And the Drug uptake [2]?
**A.** 57.7053 kBq/ml

**Q.** What about the Drug uptake [3] of the same compound?
**A.** 55.94 kBq/ml

**Q.** And the Drug uptake [4]?
**A.** 50.61 kBq/ml

**Q.** What about the Drug uptake [5] of the same compound?
**A.** 39.8367 kBq/ml

**Q.** What about the Drug uptake [6] of the same compound?
**A.** 33.71 kBq/ml

**Q.** What about the Drug uptake [7] of the same compound?
**A.** 36.57 kBq/ml

**Q.** What about the Drug uptake [8] of the same compound?
**A.** 39.4 kBq/ml

**Q.** What about the Drug uptake [9] of the same compound?
**A.** 35.15 kBq/ml

**Q.** And the Drug uptake [10]?
**A.** 31.35 kBq/ml

**Q.** What about the Drug uptake [11] of the same compound?
**A.** 43.92 kBq/ml

**Q.** What about the Drug uptake [12] of the same compound?
**A.** 28.08 kBq/ml

**Q.** And the Drug uptake [13]?
**A.** 49.56 kBq/ml

**Q.** What about the Drug uptake [14] of the same compound?
**A.** 23.13 kBq/ml

**Q.** And the Drug uptake [15]?
**A.** 50.22 kBq/ml

**Q.** And the Drug uptake [16]?
**A.** 18.9122 kBq/ml

**Q.** And the Drug uptake [17]?
**A.** 20.01 kBq/ml

**Q.** What about the Drug uptake [18] of the same compound?
**A.** 17.4 kBq/ml

**Q.** And the Drug uptake [19]?
**A.** 54.68 kBq/ml

**Q.** And the Drug uptake [20]?
**A.** 16.72 kBq/ml

**Q.** What about the Drug uptake [21] of the same compound?
**A.** 17.99 kBq/ml

**Q.** What about the Drug uptake [22] of the same compound?
**A.** 15.14 kBq/ml

**Q.** What about the Drug uptake [23] of the same compound?
**A.** 16.7 kBq/ml

**Q.** What about the Drug uptake [24] of the same compound?
**A.** 15.32 kBq/ml

**Q.** What about the Drug uptake [25] of the same compound?
**A.** 14.33 kBq/ml

**Q.** And the Drug uptake [26]?
**A.** 14.6624 kBq/ml

**Q.** What about the Drug uptake [27] of the same compound?
**A.** 11.95 kBq/ml

**Q.** What about the Drug uptake [28] of the same compound?
**A.** 11.2 kBq/ml

**Q.** And the Drug uptake [29]?
**A.** 9.836 kBq/ml

**Q.** And the Drug uptake [30]?
**A.** 11.39 kBq/ml

**Q.** What about the Drug uptake [31] of the same compound?
**A.** 10.6 kBq/ml

**Q.** What about the Drug uptake [32] of the same compound?
**A.** 9.688 kBq/ml

**Q.** And the Drug uptake [33]?
**A.** 10.09 kBq/ml

**Q.** What about the Drug uptake [34] of the same compound?
**A.** 9.036 kBq/ml

**Q.** What about the Drug uptake [35] of the same compound?
**A.** 10.34 kBq/ml

**Q.** And the Drug uptake [36]?
**A.** 54.08 kBq/ml

**Q.** And the Drug uptake [37]?
**A.** 9.959 kBq/ml

**Q.** What about the Drug uptake [38] of the same compound?
**A.** 8.042 kBq/ml

**Q.** And the Drug uptake [39]?
**A.** 52.3 kBq/ml

**Q.** And the Drug uptake [40]?
**A.** 47.34 kBq/ml

**Q.** What about the Drug uptake [41] of the same compound?
**A.** 27.59 kBq/ml

**Q.** And the Drug uptake [42]?
**A.** 9.565 kBq/ml

**Q.** And the Drug uptake [43]?
**A.** 9.01 kBq/ml

**Q.** What about the Drug uptake [44] of the same compound?
**A.** 20.6138 kBq/ml
